Results reported in ChEMBL document CHEMBL1138476 (J Med Chem, 2009).

Columns and labels:
[1] = Plasma concentration in dog at 1 mg/kg after intravenous infusion for 30 mins; assay type: ADME, organism-based, Canis lupus familiaris; parameters: dose 1 mg/kg, route intravenous
Canis familiaris [2] = experiment: Effect on respiratory function in spontaneously breathing mongrel dog assessed as change in intrapleural pressure at 5 mg/kg after intravenous infusion for 60 mins (RVb= 18.5+/-19.9 %); assay type: functional, Canis lupus familiaris
Rattus norvegicus [3] = experiment: Effect on acute renal function in rat assessed as change in urine protein level per 100 gm body weight at 30 mg/kg, po (RVb= 12.0+/-2.4 mg/dl); assay type: functional
[4] = target: T1, Adenosine receptor A1 (Homo sapiens) (UniProt P30542); experiment: Inhibition of ligand binding in adenosine A1 receptor; parameters: scale not given: the % may be the effect or the level left
T1 sequence (whole entry): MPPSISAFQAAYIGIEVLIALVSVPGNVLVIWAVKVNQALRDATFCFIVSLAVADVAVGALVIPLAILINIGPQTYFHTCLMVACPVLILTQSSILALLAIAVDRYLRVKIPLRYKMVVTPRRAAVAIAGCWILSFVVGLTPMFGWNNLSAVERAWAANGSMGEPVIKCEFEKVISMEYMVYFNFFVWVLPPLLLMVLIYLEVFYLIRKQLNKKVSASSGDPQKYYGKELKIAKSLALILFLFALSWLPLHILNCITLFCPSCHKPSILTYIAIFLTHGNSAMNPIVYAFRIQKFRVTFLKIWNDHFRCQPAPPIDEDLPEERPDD
Method in brief: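 Screened at 10^-7 and 10^-5 M for binding inhibition. Then run twice in a dose–response format on the cloned rat adenosine A1 receptor expressed in CHO cells to obtain Ki.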

Canis familiaris [5] = experiment: Effect on respiratory function in spontaneously breathing mongrel dog assessed as change in peak expiratory flow at 5 mg/kg after intravenous infusion for 60 mins (RVb= 0.4+/-6.7 %); assay type: functional, Canis lupus familiaris
Canis familiaris [6] = experiment: Effect on respiratory function in spontaneously breathing mongrel dog assessed as change in tidal volume at 5 mg/kg after intravenous infusion for 15 mins (RVb= 2.2+/-4.3 %); assay type: functional, Canis lupus familiaris
Canis familiaris [7] = experiment: Effect on respiratory function in spontaneously breathing mongrel dog assessed as change in minute volume at 5 mg/kg after intravenous infusion for 30 mins (RVb= 1.0+/-9.7 %); assay type: functional, Canis lupus familiaris
Canis familiaris [8] = experiment: Effect on respiratory function in spontaneously breathing mongrel dog assessed as change in minute volume at 5 mg/kg after intravenous infusion for 60 mins (RVb= -13.4+/-10.7 %); assay type: functional, Canis lupus familiaris
Canis familiaris [9] = experiment: Effect on respiratory function in spontaneously breathing mongrel dog assessed as change in airway resistance at 5 mg/kg after intravenous infusion for 6 mins (RVb= 3.9+/-4.7 %); assay type: functional, Canis lupus familiaris
Canis familiaris [10] = experiment: Effect on respiratory function in spontaneously breathing mongrel dog assessed as change in airway resistance at 5 mg/kg after intravenous infusion for 15 mins (RVb= 27.8+/-17.9 %); assay type: functional, Canis lupus familiaris
Canis familiaris [11] = experiment: Effect on respiratory function in spontaneously breathing mongrel dog assessed as change in heart rate at 5 mg/kg after intravenous infusion for 6 mins (RVb= -0.4+/-0.7 %); assay type: functional, Canis lupus familiaris
Canis familiaris [12] = experiment: Effect on respiratory function in spontaneously breathing mongrel dog assessed as change in heart rate at 5 mg/kg after intravenous infusion for 60 mins (RVb= -0.9+/-5.8 %); assay type: functional, Canis lupus familiaris
[13] = AUC in Beagle dog at 1 mg/kg, po by cassette dosing; assay type: ADME, organism-based, Canis lupus familiaris; parameters: dose 1 mg/kg, route oral; details: plasma
[14] = target: T2, Corticotropin-releasing factor receptor 1 (Rattus norvegicus, UniProt P35353); experiment: Antagonist activity at CRF1 receptor in rat pituitary cells assessed as inhibition of CRF-mediated ACTH production; assay type: functional, cell-based, Pituitary gland cell
T2 sequence (P35353 whole entry): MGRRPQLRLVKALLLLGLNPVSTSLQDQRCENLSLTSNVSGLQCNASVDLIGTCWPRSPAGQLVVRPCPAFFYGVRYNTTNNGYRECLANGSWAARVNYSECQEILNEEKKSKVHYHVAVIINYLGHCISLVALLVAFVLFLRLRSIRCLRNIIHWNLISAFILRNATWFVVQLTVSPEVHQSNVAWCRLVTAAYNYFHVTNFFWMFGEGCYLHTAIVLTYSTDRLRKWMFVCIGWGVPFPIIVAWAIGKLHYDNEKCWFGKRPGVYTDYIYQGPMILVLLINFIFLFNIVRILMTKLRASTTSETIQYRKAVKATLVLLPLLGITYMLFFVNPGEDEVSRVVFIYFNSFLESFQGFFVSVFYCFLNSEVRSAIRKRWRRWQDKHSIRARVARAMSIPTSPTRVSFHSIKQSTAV

Substance-K receptor = target: T3, Substance-K receptor (Homo sapiens, UniProt P21452); experiment: Binding affinity to human neurokinin 2 receptor
T3 sequence (P21452 whole entry): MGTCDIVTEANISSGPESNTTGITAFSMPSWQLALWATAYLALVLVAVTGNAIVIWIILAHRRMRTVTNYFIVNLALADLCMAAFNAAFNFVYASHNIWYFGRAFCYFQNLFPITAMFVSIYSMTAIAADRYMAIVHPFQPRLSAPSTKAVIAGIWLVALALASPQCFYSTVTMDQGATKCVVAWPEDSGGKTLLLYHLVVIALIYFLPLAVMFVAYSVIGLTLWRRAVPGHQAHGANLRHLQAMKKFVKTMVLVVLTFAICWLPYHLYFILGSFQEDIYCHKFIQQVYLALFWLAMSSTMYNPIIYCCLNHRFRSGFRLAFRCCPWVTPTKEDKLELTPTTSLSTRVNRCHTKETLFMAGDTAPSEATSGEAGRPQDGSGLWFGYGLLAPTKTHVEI
Method in brief: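 Human neurokinin 2 receptor binding, contracted out as part of a broad screen.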

Rattus norvegicus [15] = experiment: Toxicity in rat assessed as time spent on rotarod at 10 mg/kg, po after 1 hr by rotarod test; assay type: organism-based; parameters: dose 10 mg/kg, route oral; details: in vivo
Method in brief: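 Rats, n = 8 per dose, dosed po in 0.25% Methocel 1 h before testing, at 0, 1.0, 3.0, 10, 30 and 100 mg/kg. Read-out is time on rotorod (s), mean ± SEM, compared with the vehicle (zero-dose) group.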

[16] = Clearance in rat at 1 mg/kg, iv and 5 mg/kg, po; assay type: ADME, organism-based; details: in vivo
Method in brief: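 Rats (n = 3) received 1 mg/kg iv in 10% DMAC, 70% propylene glycol and deionized water, or 5 mg/kg orally in 0.5% methylcellulose.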

[17] = AUC (0 to infinity) in chimpanzee at 1 mg/kg, po; assay type: ADME, organism-based, Pan troglodytes; parameters: time infinity, dose 1 mg/kg, route oral; details: plasma
Method in brief: (§1)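 Chimpanzee PK. Oral: 1 mg/kg in two alert animals, given as a 1 mg/mL suspension in 50–50 (v/v) 0.5% methylcellulose/Tang orange juice with 1% Tween-80. IV: 0.5 mg/kg in one animal in 10% DMAC, 70% propylene glycol and deionized water, infused over 10 min (0.2 mL/kg). EDTA blood was taken predose and at 2–96 h; iv sampling added 6, 15 and 30 min.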

[18] = Clearance in chimpanzee at 0.5 mg/kg, iv; assay type: ADME, organism-based, Pan troglodytes; parameters: dose 0.5 mg/kg, route intravenous; details: in vivo; method in brief: as §1

concentration at 0.5 h [1]: 473 nM | Activity [4]: 90% | AUC [13]: 2.02 µM·h | IC50 [14]: 129 nM | IC50 (Substance-K receptor): 4900 nM | clearance [16]: 17.9 mL/min/kg | AUC(0-inf) [17]: 11.7 µM·h | clearance [18]: 2 mL/min/kg
SMILES: CC[C@@H](C)Nc1nc(C)nc2c(-c3ccc(OC)nc3C)c(C)nn12 [PEXACERFONT]
Activity (Canis familiaris [2]): 0.7% | Activity (Rattus norvegicus [3]): 6.6 mg/dL | Activity (Canis familiaris [5]): 7.5% | Activity (Canis familiaris [6]): 4.3% | Activity (Canis familiaris [7]): -30.8% | Activity (Canis familiaris [8]): -6% | Activity (Canis familiaris [9]): 15.3% | Activity (Canis familiaris [10]): 9% | Activity (Canis familiaris [11]): -0.3% | Activity (Canis familiaris [12]): -2.3% | Time (Rattus norvegicus [15]): 158 s
